Assay outcomes deposited in PubChem by Johns Hopkins Ion Channel Center.
hERG rescue: shields human hERG channel from block by proarrhythmic agents. Q12809. CHO-hERG, FluxOR thallium flux, dofetilide IC70 present. activation (rescue from dofetilide block), less the hit threshold, % at 10 µM. 310,000 tested, 0.51% active. AID 1511;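 active means activation above the mean of controls blocked by dofetilide plus 5 SD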;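 further: thallium influx through hERG after potassium depolarization seen as dye fluorescence rise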
KCNK3 inh: human KCNK3 channel inhibition, primary screen | CHO-KCNK3 thallium flux, FluxOR fluorescence; hits give low values | B-score at 10 µM | 340,000 tested, 0.84% active;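 active means B-score under library mean minus 4 SD, starting fluorescence ratio at most library mean plus 5 SD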;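 further: more negative B-score means stronger inhibition of thallium flux through KCNK3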
KCNQ1 act: potentiates or activates the human KCNQ1 potassium channel. P51787. CHO-K1 KCNQ1, thallium flux FluxOR fluorescence; hits give high values. B-score at 10 µM. 310,000 tested, 0.35% active;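 active means fluorescence ratio B-score, a plate-corrected score, at least three library SD, with initial intensity B-score within 5 SD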
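Assay system: CHO-K1 cells stably expressing KCNQ1; Medium: assay buffer with matched DMSO; Also added: K+/Tl+ depolarizing stimulus; Dosing: single dose; Timing: dye 90 min, compound 20 min, room temperature; Measured by: kinetic FluxOR thallium fluorescence, 10-s 1-Hz baseline, 110-s post-stimulus read; Read-out: peak-minus-minimum fluorescence over initial fluorescence, negative-control normalized, B-scored.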
KCNQ1 block: blocks the human KCNQ1 potassium channel | P51787 | CHO-K1 KCNQ1, FluxOR thallium flux fluorescence; hits give high values | B-score at 10 µM | 310,000 tested, 1.3% active | AID 2642;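 active means compounds whose thallium flux B-score, printed positive for inhibition, exceeds three library SD while starting fluorescence stays within three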;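 further: channel opened by potassium depolarization with thallium stimulus after 20 min compound exposure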
KCNK9 block: human KCNK9 channel inhibition | Q9NPC2 | 310,000 tested, 1.2% active | B-score at 10 µM | HEK293 KCNK9, FluxOR thallium flux fluorescence; hits give low values;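 active means ratio B-score over 3 SD below the library mean, with starting fluorescence within 5 SD of its mean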;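 further: negative B-score means less thallium flux so channel inhibition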
Target sequence (Q9NPC2 whole entry, looked up): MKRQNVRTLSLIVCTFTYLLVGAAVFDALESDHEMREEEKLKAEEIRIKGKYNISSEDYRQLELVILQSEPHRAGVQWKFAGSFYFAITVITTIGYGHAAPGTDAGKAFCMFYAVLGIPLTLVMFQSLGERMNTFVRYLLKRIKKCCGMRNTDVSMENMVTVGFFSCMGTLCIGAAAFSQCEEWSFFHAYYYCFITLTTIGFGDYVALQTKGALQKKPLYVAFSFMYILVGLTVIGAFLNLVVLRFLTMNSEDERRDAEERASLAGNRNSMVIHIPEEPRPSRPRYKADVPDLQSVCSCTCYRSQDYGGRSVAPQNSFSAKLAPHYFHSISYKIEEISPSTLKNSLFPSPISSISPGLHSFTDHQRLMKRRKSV
Kir21 inh: blocks the mouse Kir2.1 inward-rectifier potassium channel | P35561 | B-score at 10 µM | HEK293-Kir2.1, FluxOR thallium flux fluorescence; hits give low values | AID 1672 | 310,000 tested, 0.85% active;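 active means fluorescence ratio B-score at or below minus 3 SD of library scores, with starting-brightness B-score within 2 SD, cut at about -4.2 in these data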;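 further: channel flux triggered by added potassium and thallium sulfate stimulus; B-score of peak minus minimum fluorescence over baseline after thallium stimulus; more negative B-score means stronger Kir2.1 block with less thallium influx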
KCNK9 inh conf: confirmation of human KCNK9 potassium channel inhibitors | inhibition, % at 10 µM | 4,900 tested, 43% active | HEK293 KCNK9 cells, FluxOR thallium flux fluorescence | shares compounds with KCNK9 block;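 active means thallium signal inhibited by more than 5 SD of the compound-free buffer control wells, on both duplicate plates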;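 further: 0% = assay buffer control wells without compound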
Kir2-1 spec: tests whether KCNK9 modulators also affect mouse Kir2.1; shares compounds with KCNK9 block; Kir2.1 cells, FluxOR thallium flux fluorescence; inhibition, % at 10 µM; 4,900 tested, 4% active;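 active means thallium signal drop more than 5 SD beyond the mean of the no-compound control wells, seen in both duplicate plates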;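 further: signal is fluorescence rise after thallium addition divided by baseline fluorescence; plate controls were assay buffer only for no effect and full block by chlorpromazine control for full effect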
KCNK9 uninduced: second counter-screen for KCNK9 modulators: effect in non-induced cells; shares compounds with KCNK9 block; non-induced KCNK9-HEK293, FluxOR thallium flux; inhibition, % at 10 µM; 4,900 tested, 40% active;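 active means thallium signal drop beyond 5 SD of the untreated control mean, on both duplicate plates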;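 further: plate controls were buffer only IC0 wells for no effect and SID17386958 at its maximal inhibitory level for full effect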
* = called active by the depositor; i = inactive; · = no result given. Rows were chosen to be rich in hits. Some 3.8% of all compounds tested hit in one or more screens of this group.

SMILES	hERG rescue	KCNK3 inh	KCNQ1 act	KCNQ1 block	KCNK9 block	Kir21 inh	KCNK9 inh conf	Kir2-1 spec	KCNK9 uninduced
CC1=CC(=O)C2=C(C)C[C@H](O)[C@@H]3[C@H](OC(=O)[C@H]3C)[C@@H]12	·	i	·	·	·	·	·	·	·
Cc1cccc(NP(C)(=O)c2nc3c(s2)CCCC3)c1 (configuration not stated)	-6	i	i	i	i	1.1	·	·	·
CC1c2ccccc2-n2nncc2CN1CC1CCCCC1 (configuration not stated)	·	i	·	·	·	·	·	·	·
Cc1ccc(C)c(NC(=O)CCNC(=O)N2C[C@H]3C[C@@H](C2)c2cccc(=O)n2C3)c1	-2	i	i	i	i	0.76	·	·	·
COC(=O)C1=C(c2cc3ccccc3s2)C[C@@H]2CC[C@H]1N2C(=O)N1CCCCC1	-14	i	i	i	i	0.65	·	·	·
C/C(=N\N1CCCCCC1)c1c(O)n(-c2ccc(Cl)cc2)c(=O)[nH]c1=O	-8	i	i	i	i	0.14	i	i	i
CCOc1c(Cl)cc(CNCCc2c[nH]c3ccccc23)cc1OC	-21	i	i	i	i	-1.7	·	·	·
Fc1ccc(C2=CCN(C(c3cccs3)c3nnnn3CCc3ccccc3)CC2)cc1 (configuration not stated)	-6	i	i	i	-14*	0.83	60%*	i	36%*
CCCNC(=O)N1[C@H]2CC[C@@H]1C(C(=O)OC)=C(c1cccc(C#N)c1)C2	·	i	·	·	·	·	·	·	·
CN1C(C(=O)N2CCC3(CC2)OCCO3)=CC(c2ccc(F)cc2)=NS1(=O)=O	-4	i	i	i	i	1.7	·	·	·
Oc1c(Cl)c(Cl)c(Cl)c(Cl)c1Cl	-14	i	i	i	i	0.83	i	i	i
O=c1[nH]c(=S)n(C2CC2)c(O)c1C=NCCN1CCOCC1	-12	i	i	i	i	-0.87	·	·	·
CCCCNC(=O)c1c(N)n(CCCOC)c2nc3ccccc3nc12	-28	i	i	i	-8.7*	-0.94	i	i	i
COc1ccc(N2C(=O)/C(=C/c3ccc(N(C)C)o3)C(=O)NC2=S)cc1	-19	i	i	i	i	-1.6	·	·	·
CCC(=O)O[C@@H]1[C@@H](OC(C)=O)[C@@]2(O)C(C[C@H](O)C2(C)C)[C@](C)(O)[C@H]2CC[C@@H]3[C@@H](O)[C@]12C[C@@]3(C)O (some centres not stated)	-8	i	i	i	i	-1.2	·	·	·
O=C1NC(=O)N(Cc2cccs2)C(=O)/C1=C/c1ccc(N2CCOCC2)cc1	-13	i	i	i	i	2.7	·	·	·
CCOP(=O)(Nc1ccc2c(c1)C(=NNC(N)=S)c1ccccc1-2)OCC	·	i	·	·	·	·	·	·	·
Clc1cnc(Oc2ccc(Oc3ncc(Cl)cc3Cl)cc2)c(Cl)c1	-6	i	i	i	i	0.73	i	i	i
CCCCN(Cc1ccccc1)C1CCN(CCc2ccccc2)CC1	-8	i	i	i	i	-0.39	i	i	i
COCCCn1c(N)c(C(=O)OCCOC)c2nc3ccccc3nc21	-4	i	i	i	i	0.94	·	·	·
N#CC(C#N)=Cc1ccc(-c2ccccc2F)o1	·	i	·	·	·	·	·	·	·
CCN(CC)c1ccc(CC2C(=O)N(C)C(=O)N(C)C2=O)cc1	-10	i	i	i	i	-2.4	i	i	i
Cn1cc(C=C(C#N)C#N)c2ccccc21	2	i	i	i	-8.4*	-9.2	i	i	52%*
